Results of several laboratories.
Protocols differ between the studies behind these lines.
Target: Casein kinase II subunit alpha' (CSNK2A2, Homo sapiens, UniProt P19784)

CO[C@@H](C)c1c(Nc2ccc([C@@H](N(C)C(=O)C3CCS(=O)(=O)CC3)C(F)(F)F)cc2)cnc2cc(Cl)nn12 — remaining binding (cell-free assay; competition with immobilised ligand; 1 µM): 100%
COc1cnc(Nc2cccc(S(N)(=O)=O)c2)nc1N1CCN(c2ccccc2)C(=O)C1 — remaining binding (binding; competition with immobilised ligand; 1 µM): 86%
C=CC(=O)N1CCC(C(=O)NCC(=O)N2CCN(c3nc(-c4cnc(N)nc4C(F)F)nc(N4CCOCC4)n3)CC2)CC1 — remaining binding (binding; competition with immobilised ligand; 1 µM): 100%
C[C@H]1CCN(c2nccc(-c3cnn4ncccc34)n2)C1 — remaining binding (binding; 1 µM): 56%
Cc1c(NC(=O)c2cc(C(N)=O)nc3cc(F)ccc23)c(C(F)(F)F)nn1Cc1ccc(C#N)cc1 — remaining binding (cell-free assay; competition with immobilised ligand; 1 µM): 100%
CN(C)c1nccc(-c2cnc3ncccn23)n1 — remaining binding (binding; 1 µM): 24%
CN(C)C(=O)Cn1cc(-c2nc(C3(c4ccc(-c5cnc(N)nc5)cc4)CC3)no2)cn1 — remaining binding (cell-free assay; competition with immobilised ligand; 1 µM): 100%
Nc1ncc2c(n1)-c1c([nH]c3ccc(C#CC4CC4)cc13)CCCC2 — remaining binding (binding; competition with immobilised ligand; 1 µM): 82%
O=C(NCCCN1CCOCC1)c1ccc(Nc2nccc(-c3cc4ccccc4s3)n2)cc1 — remaining binding (binding; competition with immobilised ligand; 1 µM): 19%
CN(CCCC(F)(F)F)c1nccc(-c2cnn3ncccc23)n1 — remaining binding (binding; 1 µM): 92%
CC1=C(C#N)[C@@H](c2ccc3[nH]nc(C)c3c2)C(C#N)=C(c2ccc(Cl)cc2)N1 — remaining binding (cell-free assay; competition with immobilised ligand; 1 µM): 100%
O=C(c1ccc(Nc2ncc(Cl)c(-c3cc4ccccc4s3)n2)cc1)N1CCC(N2CCCC2)CC1 — remaining binding (binding; competition with immobilised ligand; 1 µM): 0.1%
c1cnn2ncc(-c3ccnc(N4CCC45COC5)n3)c2c1 — remaining binding (binding; 1 µM): 24%
CC(C)(O)c1cncc(-c2nc3ccc(F)cc3n2C2CC2)c1 — remaining binding (cell-free assay; competition with immobilised ligand; 1 µM): 100%
Cc1cnn2ncc(-c3ccnc(N(C)C)n3)c2c1 — remaining binding (binding; 1 µM): 69%
O=C(Nc1c[nH]nc1C(=O)NC1CCNCC1)c1cc(F)cc(F)c1 — remaining binding (binding; competition with immobilised ligand; 1 µM): 100%
O=C(c1ccc(Nc2nccc(-c3cc4ccccc4s3)n2)cc1)N1CCC(N2CCCC2)CC1 — remaining binding (binding; competition with immobilised ligand; 1 µM): 1.8%
CN([C@@H]1CCc2c(CC(=O)O)c3cc(S(C)(=O)=O)ccc3n2C1)S(=O)(=O)c1ccc(F)cc1 — remaining binding (cell-free assay; competition with immobilised ligand; 1 µM): 100%
CN(C)c1nccc(-c2cnn3ncccc23)n1 — remaining binding (binding; 1 µM): 39%
CCN1CCN(Cc2ccc(C(=O)Nc3ccc(C)c(Oc4ccc5c(c4)CC(=O)N5)c3)cc2C(F)(F)F)CC1 — remaining binding (binding; competition with immobilised ligand; 1 µM): 95%
N[C@@H]1CCN(c2nccc(-c3cnn4ncccc34)n2)C1 — remaining binding (binding; 1 µM): 100%
C[C@@H](c1ccc(-n2cnc3c(N)ncnc32)cc1)N1CCc2nn(C)c(Cc3ccccc3)c2C1=O — remaining binding (binding; competition with immobilised ligand; 0.1 µM): 86%
